Laboratory results: ChEMBL document CHEMBL3351406, “Synthesis and biological evaluation of the [d-MeAla(11)]-epimer of coibamide A” (Bioorg Med Chem Lett, 2015)
Where a SMILES comes first, the peptide text is derived from it. Bridges are numbered along the chain shown (N, C = ends). [ ]: non-standard residue; d: D form. The star is where a group is joined. NMe2Val = CC(C)[C@@H](C(=O)*)N(C)C; NMeI = CC[C@H](C)[C@H](NC)C(=O)O; NMeT = CN[C@H](C(=O)O)[C@@H](C)O; NMeL = CN[C@@H](CC(C)C)C(=O)O; Hiv = CC(C)[C@H](O)C(=O)O; NMeS = CN[C@@H](CO)C(=O)O; NMeA = CN[C@@H](C)C(=O)O; dNMeA = CN[C@H](C)C(=O)O

Legend:
Assay type in all cases: functional, cell-based
[1] = system: NCI-H292; assay: Cytotoxicity against human NCI-H292 cells assessed as growth inhibition after 72 hrs by MTT assay; details: NCI-H292, 72 h
Method in brief: (§1)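 Media: PC-3 in DMEM with 10% FBS, 2 mM L-glutamine and penicillin/streptomycin; SF-295, MDA-MB-231 and H292 in RPMI-1640 with 10% FBS, 2 mM L-glutamine, 1 mM pyruvate and penicillin/streptomycin. Cells were seeded at 3,000 per well 16 h before adding compound or DMSO vehicle, then kept 72 h at 5% CO2. Viability was measured by MTT, normalised to vehicle-treated cells as 100%.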

[2] = Cytotoxicity against human PC3 cells assessed as growth inhibition after 72 hrs by MTT assay; details: PC-3, 72 h; method in brief: as §1
[3] = system: A549; assay: Cytotoxicity against human A549 cells assessed as growth inhibition after 72 hrs by MTS assay; details: A549, 72 h
Method in brief: (§2)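 Seeding per well: A549 500 cells (DMEM), HCT-116 5000 (McCoy's 5A), MCF-7 5000 (EMEM), B16 2000 (DMEM). All media had 10% FBS; cells kept at 37 °C, 5% CO2. Cells settled 6 h, then received compounds pre-diluted 250-fold from DMSO into medium, and were exposed 72 h. Wells were washed with phenol-red-free medium, given MTS for 40 min, and read at 490 nm absorbance.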

[4] = system: B16; assay: Cytotoxicity against mouse B16 cells assessed as growth inhibition after 72 hrs by MTS assay; details: B16, 72 h; method in brief: as §2
[5] = system: MDA-MB-231; assay: Cytotoxicity against human MDA-MB-231 cells assessed as growth inhibition after 72 hrs by MTT assay; details: MDA-MB-231, 72 h; method in brief: as §1
[6] = system: MCF7; assay: Cytotoxicity against human MCF7 cells assessed as growth inhibition after 72 hrs by MTS assay; details: MCF7, 72 h; method in brief: as §2
[7] = system: SF-295; assay: Cytotoxicity against human SF295 cells assessed as growth inhibition after 72 hrs by MTT assay; details: SF-295, 72 h; method in brief: as §1
[8] = Cytotoxicity against human HCT116 cells assessed as growth inhibition after 72 hrs by MTS assay; details: HCT-116, 72 h; method in brief: as §2

Structure (SMILES): CC[C@H](C)[C@H]1C(=O)N[C@@H](C)C(=O)N(C)[C@@H](CC(C)C)C(=O)N[C@@H](Cc2ccc(OC)cc2)C(=O)N(C)[C@H](C)C(=O)O[C@H](C)[C@H](N(C)C(=O)[C@H](CC(C)C)N(C)C(=O)[C@H](COC)N(C)C(=O)[C@@H](OC(=O)[C@H](C(C)C)N(C)C)C(C)C)C(=O)N(C)[C@@H](COC)C(=O)N1C (NMe2Val-[Hiv][NMeS](Me)[NMeL][NMeT][NMeS](Me)[NMeI]A[NMeL]Y(Me)[dNMeA]; ester 4-C)
- IC50 [1]: 610 nM
- IC50 [2]: 424 nM
- IC50 [3]: 19 nM
- IC50 [4]: 54.4 nM
- IC50 [5]: 545 nM
- IC50 [6]: 48.6 nM
- IC50 [7]: 816 nM
- IC50 [8]: 44.6 nM

Structure (SMILES): CC[C@H](C)[C@H]1C(=O)N[C@@H](C)C(=O)N(C)[C@@H](CC(C)C)C(=O)N[C@@H](Cc2ccc(OC)cc2)C(=O)N(C)[C@@H](C)C(=O)O[C@H](C)[C@H](N(C)C(=O)[C@H](CC(C)C)N(C)C(=O)[C@H](COC)N(C)C(=O)[C@@H](OC(=O)[C@H](C(C)C)N(C)C)C(C)C)C(=O)N(C)[C@@H](COC)C(=O)N1C (NMe2Val-[Hiv][NMeS](Me)[NMeL][NMeT][NMeS](Me)[NMeI]A[NMeL]Y(Me)[NMeA]; ester 4-C)
- IC50 [1]: 124 nM
- IC50 [2]: 80 nM
- IC50 [5]: 66 nM
- IC50 [7]: 219 nM
